Results: ChEMBL document CHEMBL1145514, “Single-dose oral amoxicillin or linezolid for prophylaxis of experimental endocarditis due to vancomycin-susceptible and vancomycin-resistant Enterococcus faecalis” (Antimicrob Agents Chemother, 2007)
≈ marks a conversion by molar mass, not a printed value. Calls of active or inactive are those of the source. The calls are words filed in the database; no cut-off is given here.

Experiments:
Enterococcus faecalis [1] = assay: Antibacterial activity against vancomycin-susceptible Enterococcus faecalis JH2-2 after 24 hrs by broth macrodilution method; format: functional
Enterococcus faecalis [2] = assay: Antibacterial activity against vancomycin-resistant Enterococcus faecalis UCN41 challenged with 10 times ID90 bacterial size inoculum in Wistar rat assessed as infection at single administration of 600 mg, po; format: functional, organism-based
How it was run: (§1)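 Female Wistar rats (180 to 200 g) with catheter-induced sterile aortic vegetations; 24 h after catheterization, groups of 10 received prophylaxis by pump at changing flow rates mimicking human serum kinetics; controls got i.v. saline. I.v. challenge at peak serum drug level with ID90 or 10 times ID90. Vegetations cultured 72 h after prophylaxis ended; sterile if no growth, detection limit ≥2 log10 CFU/g.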

Enterococcus faecalis [3] = assay: Antibacterial activity against vancomycin-susceptible Enterococcus faecalis 309 challenged with ID90 bacterial size inoculum in Wistar rat assessed as infection at single administration of 2 to 3 g, po; format: functional, organism-based
How it was run: (§2)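 Female Wistar rats (180–200 g) with catheter-induced sterile aortic vegetations. 24 h after catheterization, drug is delivered i.v. by pump at changing flow rates to mimic human serum kinetics of a single 2–3 g oral dose. Rats are challenged i.v. with the ID90 at peak serum concentration. Vegetations are cultured 72 h after prophylaxis ends; sterile = no growth (detection ≥2 log10 CFU/g).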

Enterococcus faecalis [4] = assay: Antibacterial activity against vancomycin-susceptible Enterococcus faecalis 1209 after 24 hrs by broth macrodilution method; format: functional
Enterococcus faecalis [5] = assay: Antibacterial activity against vancomycin-susceptible Enterococcus faecalis 1209 challenged with 10 times ID90 bacterial size inoculum in Wistar rat assessed as infection at single administration of 2 to 3 g, po
Enterococcus faecalis [6] = assay: Antibacterial activity against vancomycin-susceptible Enterococcus faecalis 309 after 24 hrs by broth macrodilution method; format: functional
Enterococcus faecalis [7] = assay: Antibacterial activity against vancomycin-resistant Enterococcus faecalis UCN41 challenged with ID90 bacterial size inoculum in Wistar rat assessed as infection at single administration of 2 to 3 g, po; format: functional, organism-based; how it was run: as §1
Enterococcus faecalis [8] = assay: Antibacterial activity against vancomycin-susceptible Enterococcus faecalis JH2-2 challenged with ID90 bacterial size inoculum in Wistar rat assessed as infection at single administration of 2 to 3 g, po; format: functional, organism-based; how it was run: as §2
[9] = Cmax in Enterococcus faecalis infected Wistar rat at single administration of 2 to 3 g, po; format: ADME, organism-based; settings: in vivo
How it was run: (§3)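 Catheterized female Wistar rats received pump-controlled i.v. infusion at changing flow rates simulating human serum kinetics of the oral regimen. Serum drug levels were measured by agar diffusion bioassay in groups of 3–5 animals. Indicator organisms were B. subtilis ATCC 6633 for amoxicillin (detection limit 0.39 mg/liter) and S. aureus ATCC 29213 for linezolid (detection limit 3.12 mg/liter). Values are means ± SD.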

Rattus norvegicus [10] = assay: T>MIC in Enterococcus faecalis infected Wistar rat at single administration of 2 to 3 g, po; format: ADME, organism-based; settings: in vivo; how it was run: as §3
Enterococcus faecalis [11] = assay: Antibacterial activity against vancomycin-susceptible Enterococcus faecalis 309 challenged with 10 times ID90 bacterial size inoculum in Wistar rat assessed as infection at single administration of 2 to 3 g, po
[12] = Tmax in Enterococcus faecalis infected Wistar rat at single administration of 2 to 3 g, po; format: ADME, organism-based; settings: in vivo
How it was run: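 Female Wistar rats (180-200 g) with catheter-induced sterile aortic vegetations; 24 h after catheterization, drug delivered by pump at changing flow rates to mimic human serum kinetics of a single 2-3 g oral dose. Serum levels in groups of 3-5 rats by agar diffusion bioassay (Bacillus subtilis ATCC 6633 indicator; detection limit 0.39 mg/liter); means ± SD.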

Enterococcus faecalis [13] = assay: Antibacterial activity against vancomycin-resistant Enterococcus faecalis UCN41 after 24 hrs by broth macrodilution method; format: functional
[14] = Tmax in Enterococcus faecalis infected Wistar rat at 600 mg, po four consecutive administration every 12 hrs; format: ADME, organism-based; settings: in vivo
How it was run: (§4)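 Female Wistar rats (180–200 g) with sterile aortic vegetations from a carotid catheter received drug 24 h later by pump at changing flow rates, mimicking human serum kinetics of 600 mg oral doses every 12 h. Serum levels were measured in groups of three to five rats by agar diffusion bioassay (S. aureus ATCC 29213 indicator; detection limit 3.12 mg/liter).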

Rattus norvegicus [15] = assay: T>MIC in Enterococcus faecalis infected Wistar rat at single administration of 600 mg, po; format: ADME, organism-based; settings: in vivo; how it was run: as §3
[16] = Tmax in Enterococcus faecalis infected Wistar rat at 600 mg, po two consecutive administration every 12 hrs; format: ADME, organism-based; settings: in vivo; how it was run: as §4
[17] = Cmax in Enterococcus faecalis infected Wistar rat at 600 mg, po two consecutive administration every 12 hrs; format: ADME, organism-based; set-up: dose 600 mg, route oral; settings: in vivo; how it was run: as §3
Rattus norvegicus [18] = assay: T>MIC in Enterococcus faecalis infected Wistar rat at 600 mg, po four consecutive administration every 12 hrs; format: ADME, organism-based; settings: in vivo; how it was run: as §3
[19] = Cmax in Enterococcus faecalis infected Wistar rat at 600 mg, po four consecutive administration every 12 hrs; format: ADME, organism-based; set-up: dose 600 mg, route oral; settings: in vivo; how it was run: as §3
[20] = Cmax in Enterococcus faecalis infected Wistar rat at single administration of 600 mg, po; format: ADME, organism-based; set-up: dose 600 mg, route oral; settings: in vivo; how it was run: as §3
Rattus norvegicus [21] = assay: T>MIC in Enterococcus faecalis infected Wistar rat at 600 mg, po two consecutive administration every 12 hrs; format: ADME, organism-based; settings: in vivo; how it was run: as §3
[22] = Tmax in Enterococcus faecalis infected Wistar rat at single administration of 600 mg, po; format: ADME, organism-based; settings: in vivo; how it was run: as §4
Rattus norvegicus [23] = assay: T>MIC in Enterococcus faecalis infected Wistar rat at single administration of 1 g, iv; format: ADME, organism-based; settings: in vivo
How it was run: (§5)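 Serum drug levels in rats receiving human-kinetics simulation by pump, measured in groups of three to five animals by agar diffusion bioassay with Bacillus subtilis ATCC 6633 as indicator; detection limit 1.76 mg/liter; linear standard curves. Values as means ± SD.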

Enterococcus faecalis [24] = assay: Antibacterial activity against vancomycin-susceptible Enterococcus faecalis JH2-2 challenged with ID90 bacterial size inoculum in Wistar rat assessed as infection at single administration 1 g, iv; format: functional, organism-based; how it was run: as §1
[25] = Cmax in Enterococcus faecalis infected Wistar rat at single administration of 1 g, iv; format: ADME, organism-based; set-up: dose 1 g, route intravenous; settings: in vivo; how it was run: as §5
Enterococcus faecalis [26] = assay: Antibacterial activity against vancomycin-resistant Enterococcus faecalis UCN41 challenged with ID90 bacterial size inoculum in Wistar rat assessed as infection at single administration of 1 g, iv; format: functional, organism-based; how it was run: as §1
[27] = Tmax in Enterococcus faecalis infected Wistar rat at single administration of 1 g, iv; format: ADME, organism-based; settings: in vivo; how it was run: as §5
[28] = Enterococcus faecalis, 1209, 24 h
[29] = Enterococcus faecalis, 309, 24 h

CC1(C)S[C@@H]2[C@H](NC(=O)[C@H](N)c3ccc(O)cc3)C(=O)N2[C@H]1C(=O)O [AMOXICILLIN]
MIC (Enterococcus faecalis [1]; JH2-2, 24 h): 0.25 mg/L (≈ 0.684 µM) | Activity (Enterococcus faecalis [2]): Active | Activity (Enterococcus faecalis [3]): Active | MIC (Enterococcus faecalis [4]; [28]): 1 mg/L (≈ 2.74 µM) | Activity (Enterococcus faecalis [5]): Active | MIC (Enterococcus faecalis [6]; [29]): 0.5 mg/L (≈ 1.37 µM) | Activity (Enterococcus faecalis [7]): Active | Activity (Enterococcus faecalis [8]): Active | Cmax [9]: 29.4 µg/mL | T>MIC (Rattus norvegicus [10]): 12 h | Activity (Enterococcus faecalis [11]): Active | Tmax [12]: 2 h | MIC (Enterococcus faecalis [13]; UCN41, 24 h): 0.25 mg/L (≈ 0.684 µM)

CC(=O)NC[C@H]1CN(c2ccc(N3CCOCC3)c(F)c2)C(=O)O1 [LINEZOLID]
Activity (Enterococcus faecalis [2]): inactive | Tmax [14]: 1 h | T>MIC (Rattus norvegicus [15]): 12 h | Tmax [16]: 1 h | Cmax [17]: 18.6 µg/mL | T>MIC (Rattus norvegicus [18]): 48 h | Cmax [19]: 19.3 µg/mL | Cmax [20]: 17.5 µg/mL | T>MIC (Rattus norvegicus [21]): 24 h | Tmax [22]: 1 h

CN[C@H](CC(C)C)C(=O)N[C@H]1C(=O)N[C@@H](CC(N)=O)C(=O)N[C@H]2C(=O)N[C@H]3C(=O)N[C@H](C(=O)N[C@H](C(=O)O)c4cc(O)cc(O)c4-c4cc3ccc4O)[C@H](O)c3ccc(c(Cl)c3)Oc3cc2cc(c3O[C@@H]2O[C@H](CO)[C@@H](O)[C@H](O)[C@H]2O[C@H]2C[C@](C)(N)[C@H](O)[C@H](C)O2)Oc2ccc(cc2Cl)[C@H]1O [VANCOMYCIN]
MIC (Enterococcus faecalis [1]; JH2-2, 24 h): 1 mg/L (≈ 0.69 µM) | MIC (Enterococcus faecalis [4]; [28]): 4 mg/L (≈ 2.76 µM) | T>MIC (Rattus norvegicus [23]): 12 h | MIC (Enterococcus faecalis [6]; [29]): 4 mg/L (≈ 2.76 µM) | Activity (Enterococcus faecalis [24]): Active | Cmax [25]: 37.8 µg/mL | Activity (Enterococcus faecalis [26]): inactive | Tmax [27]: 0.5 h | MIC (Enterococcus faecalis [13]; UCN41, 24 h): > 256 mg/L

GENTAMICIN
MIC (Enterococcus faecalis [1]): 2 mg/L | MIC (Enterococcus faecalis [4]): 16 mg/L | MIC (Enterococcus faecalis [6]): 64 mg/L | MIC (Enterococcus faecalis [13]): 1 mg/L
